Screens as filed in PubChem BioAssay.
SENP7 inh = SENP7 protease inhibitors, primary screen, biochemical, luminescence, uHTS | Sentrin-specific protease 7 (Homo sapiens), Q9BQF6 | recombinant SENP7, Z-RLRGG-aminoluciferin luminescence, 40 min | inhibition, % at 5 µM | actives 1.5% (n = 330,000) | AID 434973, 2010;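 active means inhibition above about 50% at the single test dose, limit read from the data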;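 further: plate controls were DMSO with enzyme for no effect and no enzyme buffer wells for full effect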
SENP8 block-1 = human SENP8 protease inhibitors, primary screen, biochemical, fluorescence, Nedd8 protein substrate, uHTS. Sentrin-specific protease 8 (Homo sapiens), Q96LD8. recombinant SENP8. inhibition, % at 20 µM. actives 0.64% (n = 360,000). AID 602440, 2012; in the data active means inhibition mostly above about 40%, no sharp cut-off; inactive means mostly below about 27%
Target sequence (Q96LD8 whole entry, looked up): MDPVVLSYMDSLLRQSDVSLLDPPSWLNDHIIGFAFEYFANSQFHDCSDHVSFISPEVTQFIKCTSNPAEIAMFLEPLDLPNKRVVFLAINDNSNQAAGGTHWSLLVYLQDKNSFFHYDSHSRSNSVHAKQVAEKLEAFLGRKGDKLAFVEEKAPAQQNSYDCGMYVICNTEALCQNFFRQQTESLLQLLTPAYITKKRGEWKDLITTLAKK
SENP6 block = SENP6 protease inhibitors, primary screen, biochemical, luminescence, uHTS | Sentrin-specific protease 6 (Homo sapiens), Q9GZR1 | Recombinant SENP6 catalytic domain, aminoluciferin luminescence | inhibition, % at 10 µM | actives 1.8% (n = 330,000) | AID 2599, 2010;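 active means inhibition above about 50% at the single tested dose, limit read from the data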;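 further: plate controls were DMSO wells with enzyme for no effect and DMSO wells lacking enzyme for full effect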
SENP8 block-2 = SENP8 protease inhibitors, primary screen, biochemical, luminescence | purified SENP8, Z-RLRGG-aminoluciferin cleavage | Sentrin-specific protease 8 (Homo sapiens), Q96LD8 | actives 1.2% (n = 330,000) | inhibition, % at 10 µM; in the data active means inhibition above about 50%
SENP1 inh = human SENP1 catalytic domain inhibitors, primary screen, biochemical, FRET, uHTS. Sentrin-specific protease 1 (Homo sapiens), Q9P0U3. recombinant SENP1 catalytic domain, CyPet-SUMO1-YPet FRET cleavage. inhibition, % at 10 µM. actives 0.21% (n = 360,000);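 active means inhibition at least 30% at 10 µM, raw YFP signal under a set limit, fluorescence ratio 0.5 to 1.5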;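 further: 0% = enzyme with DMSO and 100% = no enzyme wells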
Target sequence (Q9P0U3 419-644 limits assumed): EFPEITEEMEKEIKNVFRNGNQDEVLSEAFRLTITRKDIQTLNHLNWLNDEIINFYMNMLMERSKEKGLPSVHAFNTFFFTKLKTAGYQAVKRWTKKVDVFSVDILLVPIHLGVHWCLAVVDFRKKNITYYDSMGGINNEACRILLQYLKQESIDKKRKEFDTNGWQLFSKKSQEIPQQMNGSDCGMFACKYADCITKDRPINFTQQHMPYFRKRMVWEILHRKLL
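System: Recombinant human SENP1 catalytic domain, His6-tagged | Incubation: Enzyme reaction for 50 min at room temperature, dark | Medium: Tris pH 8 with BME, BSA, NP40 and catalase | Also added: 25 nM SUMO1 FRET substrate | Compound: 10 µM single point, 0.5% DMSO | Measured by: FRET fluorescence in CFP and YFP emission channels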
SENP8 confirm = SENP8 protease inhibitors, retest, confirmation, biochemical, luminescence, single concentration; shares compounds with SENP7 inh; Recombinant SENP8, Z-RLRGG-aminoluciferin luminescence, 60 min; inhibition, % at 12.5 µM; actives 40% (n = 6,200); AID 488912, 2010;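 active means mean inhibition across replicates above about 50%, limit read from the data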
SENP6 confirm = SENP6 protease inhibitors, confirmation, biochemical, luminescence, single concentration; recombinant SENP6, Z-RLRGG-aminoluciferin luminescence; actives 58% (n = 6,200); shares compounds with SENP7 inh; inhibition, % at 12.5 µM
SENP7 confirm = SENP7 protease inhibitors, retest, confirmation, biochemical, luminescence, single concentration | inhibition, % at 12.5 µM | recombinant SENP7, Z-RLRGG-aminoluciferin luminescence, 40 min | shares compounds with SENP7 inh | actives 69% (n = 6,200)
Casp3 SENP sel = caspase-3 protease inhibitors, confirmation, selectivity assay for SENP inhibitor project, biochemical, single concentration; AID 488918, 2010; shares compounds with SENP7 inh; actives 60% (n = 6,200); purified caspase-3, Z-DEVD-aminoluciferin luminescence, 60 min; inhibition, % at 12.5 µM;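 active means mean inhibition above about 50%, limit read from the data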;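 further: plate controls were enzyme with DMSO for no effect and wells without caspase-3 for full effect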
SENP luc ctr = luminescence interference (SENP counter-screen) | shares compounds with SENP7 inh | Pre-incubated SENP8/Z-RLRGG-aminoluciferin, luciferase luminescence interference | inhibition, % at 12.5 µM | actives 39% (n = 6,200);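 active means mean inhibition above about 50% when retested at one dose, limit read from the data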;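 further: plate controls were DMSO wells with completed reaction for no effect and substrate without enzyme for full effect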
The depositor's hits bear a star; nt = no result given. This is a sample that favours compounds with a hit; in the whole collection about 2.5% have one here.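 How the source made its calls, unless noted: active means mean inhibition above about 50% in the one-dose retest (limit read from the data); inactive means the rest.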

SMILES	SENP7 inh	SENP8 block-1	SENP6 block	SENP8 block-2	SENP1 inh	SENP8 confirm	SENP6 confirm	SENP7 confirm	Casp3 SENP sel	SENP luc ctr
CC(C)CC(=O)Nc1ccc(C(=O)CN2CCC(C)CC2)cc1	8.8	-9.7	-12.6	3.6	-8.2	nt	nt	nt	nt	nt
O=C(Nc1nc2c(s1)CCCC2)c1ccc(Br)o1	87.7*	-40.4	91.2*	85.7*	-2.6	90.4*	90.6*	99.1*	90.9*	87.2*
CN(C)S(=O)(=O)c1cccc(C(=O)N=C2N=C3C=CC(Cl)=CN3Cc3ccccc32)c1	88.8*	11.1	91.1*	68.8*	2.1	11.8	15.4	41.8	66.9*	20.0
Nc1ncnc(Nc2ccccc2)n1	-11.0	3.8	-19.9	-11.0	0.2	nt	nt	nt	nt	nt
N/C(=N\OC(=O)c1ccccc1Cl)c1cccnc1	57.2*	10.6	65.3*	41.3	0.6	56.0*	53.5*	81.7*	79.2*	64.2*
N#Cc1c(/N=C/c2cccnc2)sc2c1CCCC2	-10.2	32.2	55.0*	35.4	-1.5	57.3*	55.7*	67.1*	27.6	55.7*
O=C(Nc1ccc2c(c1)OCCO2)c1cccc2nc3ccccc3nc12	0.7	31.9	-15.8	-1.9	3.5	nt	nt	nt	nt	nt
O=[N+]([O-])c1ccc(S(=O)(=O)N/N=C/c2ccc3c(c2)OCO3)cc1	-3.0	12.1	-5.1	3.1	-0.5	nt	nt	nt	nt	nt
O=c1[nH]c(SCc2ccc(Cl)cc2)nc2ccsc12	33.6	nt	78.4*	63.0*	nt	12.5	67.2*	88.2*	49.5	7.4
Cc1ccc(/C=N/NC(=O)c2n[nH]c3c2CCCC3)cc1	3.8	20.4	-13.6	-5.0	4.7	nt	nt	nt	nt	nt
N#Cc1ccccc1Sc1ccccc1C(=O)Nc1ccc2ccccc2c1	3.6	1.4	13.2	5.8	0.0	nt	nt	nt	nt	nt
CN(Cc1ccccc1)C(=O)c1ccc(Cc2cn(C)c3ccccc23)nc1	nt	11.1	nt	nt	-1.0	nt	nt	nt	nt	nt
CC1(C(=O)NCc2cccc(C(F)(F)F)c2)CCN1CCc1ccccc1 (stereo not given)	nt	14.6	nt	nt	1.9	nt	nt	nt	nt	nt
CCOCC(=O)Nc1nc2ccc(OCC)cc2s1	62.6*	7.8	71.4*	36.9	1.0	56.0*	50.8*	81.1*	78.8*	61.8*
COc1ccccc1NC(=O)Nc1ccc(N2CCOCC2)cc1	55.6*	10.8	63.5*	38.9	1.0	64.8*	61.7*	87.2*	79.6*	65.7*
COc1ccc(C(=O)Nc2ccc3ccccc3c2)c(OC)c1	91.3*	9.7	87.3*	87.2*	-0.5	91.3*	91.4*	98.5*	76.6*	72.2*
c1ccc(-c2noc(-c3ccccc3-c3ccccc3)n2)cc1	3.5	15.2	-6.8	-5.6	-0.6	nt	nt	nt	nt	nt
CN(C)c1ccc(/C=N/NC(=O)c2ccco2)cc1	49.1	-290.1	65.4*	26.7	-6.8	46.0	48.3	80.8*	83.3*	39.8
